# The source made the active and inactive calls. The rule behind the calls is not given here.
# What was measured:
# Mus musculus [1] = experiment: Teratogenic effect in SWV mouse assessed as resorptions at 537 mg/kg, ip administered on morning of day 8 of gestation; assay type: toxicity, organism-based; design: dose 537 mg/kg, route intraperitoneal; conditions: in vivo
# Mus musculus [2] = experiment: Teratogenic effect in SWV mouse assessed as resorptions at 164 mg/kg, ip administered on morning of day 8 of gestation; assay type: toxicity, organism-based; design: dose 164 mg/kg, route intraperitoneal; conditions: in vivo
# Mus musculus [3] = experiment: Neurotoxicity in CF1 albino mouse assessed as motor impairment at 300 mg/kg, ip after 0.5 hrs; assay type: toxicity, organism-based; design: dose 300 mg/kg, route intraperitoneal; conditions: in vivo
# Mus musculus [4] = experiment: Anticonvulsant activity in CF1 albino mouse assessed as inhibition of subcutaneous pentylenetetrazole-induced seizures at 30 mg/kg, ip after 0.5 hrs; assay type: functional, organism-based; design: dose 30 mg/kg
# In short: (§1)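 Adult male CF no. 1 albino mice (18-25 g) dosed ip with compound suspended in 0.5% methylcellulose (0.01 mL/g). Convulsant: pentylenetetrazol dissolved in 0.9% saline as a 0.85% solution for mice, given subcutaneously.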
# Mus musculus [5] = experiment: Anticonvulsant activity in CF1 albino mouse assessed as inhibition of maximal electroshock-induced seizures at 300 mg/kg, ip after 0.5 hrs; assay type: functional, organism-based; design: dose 300 mg/kg
# In short: (§2)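 Test compounds suspended in 0.5% methylcellulose and given ip to adult male CF no. 1 albino mice (18-25 g) at 0.01 mL/g body weight before maximal electroshock challenge.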
# Mus musculus [6] = experiment: Anticonvulsant activity in CF1 albino mouse assessed as inhibition of subcutaneous pentylenetetrazole-induced seizures at 300 mg/kg, ip after 0.5 hrs; assay type: functional, organism-based; design: dose 300 mg/kg; in short: as §1
# Mus musculus [7] = experiment: Anticonvulsant activity in CF1 albino mouse assessed as inhibition of maximal electroshock-induced seizures at 30 mg/kg, ip after 0.5 hrs; assay type: functional, organism-based; design: dose 30 mg/kg; in short: as §2
# Mus musculus [8] = experiment: Anticonvulsant activity in CF1 albino mouse assessed as inhibition of maximal electroshock-induced seizures at 100 mg/kg, ip after 0.5 hrs; assay type: functional, organism-based; design: dose 100 mg/kg; in short: as §2
# Mus musculus [9] = experiment: Anticonvulsant activity in CF1 albino mouse assessed as inhibition of subcutaneous pentylenetetrazole-induced seizures at 300 mg/kg, ip after 4 hrs; assay type: functional, organism-based; design: dose 300 mg/kg; in short: as §1
# Mus musculus [10] = experiment: Teratogenic effect in SWV mouse assessed as fetuses with neural tube deffects at 325 mg/kg, ip administered on morning of day 8 of gestation; assay type: toxicity, organism-based; design: dose 325 mg/kg, route intraperitoneal; conditions: in vivo
# Rattus norvegicus = experiment: Neurotoxicity in Sprague-Dawley rat assessed as motor impairment at 30 mg/kg, po after 0.25 to 4 hrs; conditions: in vivo
# Mus musculus [11] = experiment: Neurotoxicity in CF1 albino mouse assessed as motor impairment at 100 mg/kg, ip after 0.5 hrs; assay type: toxicity, organism-based; design: dose 100 mg/kg, route intraperitoneal; conditions: in vivo
# Mus musculus [12] = experiment: Teratogenic effect in SWV mouse assessed as live fetuses at 537 mg/kg, ip administered on morning of day 8 of gestation; assay type: toxicity, organism-based; design: dose 537 mg/kg, route intraperitoneal; conditions: in vivo
# Mus musculus [13] = experiment: Anticonvulsant activity in CF1 albino mouse assessed as inhibition of subcutaneous pentylenetetrazole-induced seizures at 100 mg/kg, ip after 4 hrs; assay type: functional, organism-based; design: dose 100 mg/kg; in short: as §1
# Mus musculus [14] = experiment: Anticonvulsant activity in CF1 albino mouse assessed as inhibition of subcutaneous pentylenetetrazole-induced seizures at 100 mg/kg, ip after 0.5 hrs; assay type: functional, organism-based; design: dose 100 mg/kg; in short: as §1
# Mus musculus [15] = experiment: Neurotoxicity in CF1 albino mouse assessed as motor impairment at 300 mg/kg, ip after 4 hrs; assay type: toxicity, organism-based; design: dose 300 mg/kg, route intraperitoneal; conditions: in vivo
# Mus musculus [16] = experiment: Anticonvulsant activity in CF1 albino mouse assessed as inhibition of maximal electroshock-induced seizures at 30 mg/kg, ip after 4 hrs; assay type: functional, organism-based; design: dose 30 mg/kg; in short: as §2
# Mus musculus [17] = experiment: Neurotoxicity in CF1 albino mouse assessed as motor impairment at 30 mg/kg, ip after 4 hrs; assay type: toxicity, organism-based; design: dose 30 mg/kg, route intraperitoneal; conditions: in vivo
# Mus musculus [18] = experiment: Teratogenic effect in SWV mouse assessed as resorptions at 805 mg/kg, ip administered on morning of day 8 of gestation; assay type: toxicity, organism-based; design: dose 805 mg/kg, route intraperitoneal; conditions: in vivo
# Mus musculus [19] = experiment: Teratogenic effect in SWV mouse assessed as live fetuses at 164 mg/kg, ip administered on morning of day 8 of gestation; assay type: toxicity, organism-based; design: dose 164 mg/kg, route intraperitoneal; conditions: in vivo
# Mus musculus [20] = experiment: Teratogenic effect in SWV mouse assessed as resorptions at 325 mg/kg, ip administered on morning of day 8 of gestation; assay type: toxicity, organism-based; design: dose 325 mg/kg, route intraperitoneal; conditions: in vivo
# Mus musculus [21] = experiment: Anticonvulsant activity in CF1 albino mouse assessed as inhibition of maximal electroshock-induced seizures at 300 mg/kg, ip after 4 hrs; assay type: functional, organism-based; design: dose 300 mg/kg; in short: as §2
# Mus musculus [22] = experiment: Neurotoxicity in CF1 albino mouse assessed as motor impairment at 100 mg/kg, ip after 4 hrs; assay type: toxicity, organism-based; design: dose 100 mg/kg, route intraperitoneal; conditions: in vivo
# Mus musculus [23] = experiment: Teratogenic effect in SWV mouse assessed as fetuses with neural tube deffects at 164 mg/kg, ip administered on morning of day 8 of gestation; assay type: toxicity, organism-based; design: dose 164 mg/kg, route intraperitoneal; conditions: in vivo
# Mus musculus [24] = experiment: Neurotoxicity in CF1 albino mouse assessed as motor impairment at 30 mg/kg, ip after 0.5 hrs; assay type: toxicity, organism-based; design: dose 30 mg/kg, route intraperitoneal; conditions: in vivo
# Mus musculus [25] = experiment: Anticonvulsant activity in CF1 albino mouse assessed as inhibition of subcutaneous pentylenetetrazole-induced seizures at 30 mg/kg, ip after 4 hrs; assay type: functional, organism-based; design: dose 30 mg/kg; in short: as §1
# Mus musculus [26] = experiment: Teratogenic effect in SWV mouse assessed as live fetuses at 325 mg/kg, ip administered on morning of day 8 of gestation; assay type: toxicity, organism-based; design: dose 325 mg/kg, route intraperitoneal; conditions: in vivo
# Mus musculus [27] = experiment: Teratogenic effect in SWV mouse assessed as fetuses with neural tube deffects at 537 mg/kg, ip administered on morning of day 8 of gestation; assay type: toxicity, organism-based; design: dose 537 mg/kg, route intraperitoneal; conditions: in vivo
compound,measurement,setting,value
CCC(CC(C)C)C(=O)Nc1ccc(S(N)(=O)=O)cc1 (stereo not drawn),Activity,Mus musculus [1],96.2%
same,Activity,Mus musculus [2],6.6%
same,Activity,Mus musculus [3],Non-toxic
same,Activity,Mus musculus [4],inactive
same,Activity,Mus musculus [5],inactive
same,Activity,Mus musculus [6],inactive
same,Activity,Mus musculus [7],inactive
same,Activity,Mus musculus [8],inactive
same,Activity,Mus musculus [9],inactive
same,Activity,Mus musculus [10],22.7%
same,Activity,Rattus norvegicus,Non-toxic
same,Activity,Mus musculus [11],Non-toxic
same,Activity,Mus musculus [12],3.8%
same,Activity,Mus musculus [13],inactive
same,Activity,Mus musculus [14],inactive
same,Activity,Mus musculus [15],Non-toxic
same,Activity,Mus musculus [16],inactive
same,Activity,Mus musculus [17],Non-toxic
same,Activity,Mus musculus [18],100%
same,Activity,Mus musculus [19],95.4%
same,Activity,Mus musculus [20],49.6%
same,Activity,Mus musculus [21],Active
same,Activity,Mus musculus [22],Non-toxic
same,Activity,Mus musculus [23],0.9%
same,Activity,Mus musculus [24],Non-toxic
same,Activity,Mus musculus [25],inactive
same,Activity,Mus musculus [26],50.4%
same,Activity,Mus musculus [27],50%
